# Screening results deposited in PubChem by several laboratories.
# Rows were chosen to be rich in hits. Some 11% of all compounds tested hit in one or more screens of this group.
# D1 allo mod: D1 dopamine receptor (human) allosteric modulation. P21728. HEK293 D1, CRE-luciferase, dopamine EC30 potentiation; actives deviate in either direction. B-score at 10 µM. hit rate 5.9% among 58,000. AID 641;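 active = luminescence count or its row- and column-corrected plate score outside the 99.7% band of the plate's sample wells, on either side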
# M1 antag: blocks the rat M1 muscarinic receptor response to acetylcholine; hit rate 3.4% among 64,000; B-score at 10 µM; AID 628; CHO-M1 cells, Fluo-4 calcium, ACh EC80 antagonist mode; active compounds read low; P08482;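 active = calcium fluorescence response, raw or row-and-column corrected B-score, differing from the plate sample mean either way at a set confidence level, mostly lower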
# mHtt clearance: compounds clearing mutant huntingtin protein. hit rate 0.42% among 47,000. AID 853. HeLa Exon1htt(103Q)mCFP, aggregate imaging; zero = plate's median compound well. inhibition, % at 1.5 µM;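 active = inhibition of aggregate fluorescence above about 70%, also judged a hit by eye on the cell image, limit read from the data, passing the limit was not always enough; inconclusive = no rule stated for this call; inactive = not judged a hit on image review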;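 also: cells exposed to compound for three days before fixation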
# RORA act: activators of human nuclear receptor RORA | AID 560 | hit rate 1.5% among 65,000 | CHO-K1 Gal4-RORA LBD luciferase reporter, luminescence; percent increase over mock-subtracted basal signal | activation, % at 10 µM;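 active = activation above the mean of all tested compounds plus 3 SD, cut at about 49% in these data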;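 also: 0% = DMSO-treated RORA cells and 100% = added signal equal to DMSO minus mock-transfected cells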
# Target sequence (P35398 whole entry, looked up, the tested form may be a part): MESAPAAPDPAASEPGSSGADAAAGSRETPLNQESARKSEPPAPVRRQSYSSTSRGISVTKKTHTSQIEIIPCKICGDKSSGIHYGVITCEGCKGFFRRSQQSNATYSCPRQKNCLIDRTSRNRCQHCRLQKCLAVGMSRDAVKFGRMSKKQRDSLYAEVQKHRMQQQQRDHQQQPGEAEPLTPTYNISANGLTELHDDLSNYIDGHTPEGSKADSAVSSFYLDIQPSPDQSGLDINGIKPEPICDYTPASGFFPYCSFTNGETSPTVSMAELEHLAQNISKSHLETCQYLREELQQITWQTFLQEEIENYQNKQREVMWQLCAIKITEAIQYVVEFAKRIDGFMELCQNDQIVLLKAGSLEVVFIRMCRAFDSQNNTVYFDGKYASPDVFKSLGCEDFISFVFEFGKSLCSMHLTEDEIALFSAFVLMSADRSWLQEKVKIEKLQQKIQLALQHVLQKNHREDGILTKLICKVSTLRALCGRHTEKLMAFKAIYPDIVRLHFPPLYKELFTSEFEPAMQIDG
# M1 ag: M1 muscarinic receptor agonism. CHO-M1 cells, Fluo-4 calcium fluorescence, agonist mode; active compounds read high. B-score at 10 µM. hit rate 3% among 64,000. AID 626;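 active = fluorescence rise, raw or as B-score row- and column-corrected plate score, outside the 99.7% band of its plate's samples, either direction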
# SF1 activator: SF-1 (human) activation; CHO-K1 Gal4-SF-1 LBD luciferase reporter; % increase over DMSO SF-1-specific signal; activation, % at 10 µM; hit rate 1.9% among 65,000;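 active = activation above the mean activation of all tested compounds plus 3 SD, cut at about 50% in these data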
#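 System: CHO-K1 cells with Gal4–hSF-1 LBD chimera plus Gal4-driven luciferase; quantity: 4,000 CHO-K1 cells per well; compound: one dose, 10 µM compound, 1% DMSO; times: 20 h compound treatment, 37 °C; measured by: SteadyLite luciferase luminescence; read-out: percent activation versus DMSO; benchmarks: DMSO and mock-transfected background; replicates: one test per compound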
# M1 ag confirm: rat M1 muscarinic agonism, confirmation | hit rate 19% among 1,700 | AID 1488 | CHO-M1 cells, Fluo-4 calcium fluorescence, agonist mode; actives lie on both sides | fluorescence change (max-min) at 10 µM | shares compounds with M1 ag;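 active = fluorescence change differs from the solvent-only DMSO control mean at a set confidence level in both duplicate runs; inconclusive = differs from solvent-only control mean in just one of two runs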;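 also: an EC20 dose of acetylcholine follows compound addition during the same imaging run; raw fluorescence intensity difference in instrument units with no normalization to controls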
# M4 ag counter: counter-screen for M1 agonists: activity at rat M4 receptor. AID 1741. hit rate 9% among 1,700. fluorescence change (max-min) at 10 µM. shares compounds with M1 ag. CHO M4/Gqi5 cells, Fluo-4 calcium fluorescence, agonist mode; actives lie on both sides;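 active = fluorescence change differing from the plate's solvent-only control wells at 99.7% confidence in both duplicates, whether higher or lower; inconclusive = differs from solvent controls in only one of two duplicates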
# An asterisk follows results filed as active; ? = inconclusive; . = no result shown.
SMILES,D1 allo mod,M1 antag,mHtt clearance,RORA act,M1 ag,SF1 activator,M1 ag confirm,M4 ag counter
COc1ccc(N)cc1C#N,0.5,0.12,12,0,0.85,7,.,.
O=C(Nc1ccccc1N1CCN(C(=O)c2ccc(Cl)cc2)CC1)c1ccc2c(c1)OCO2,-0.63,0.014,.,4,-2.2*,27,-26,-28
CC(=O)N1CCN(c2ccc(Nc3ncnc4c3oc3ccccc34)cc2)CC1,0.3,-0.59,-34,-15,8.9*,17,-5.9,?
CCOC(=O)c1sc(=NC(=O)c2ccc(OC)c(OC)c2)n(C)c1C,-0.052,-0.39,-65,-8,0.028,15,.,.
CCn1c(C(=O)N2CCC(C(=O)N3CCN(c4ccccn4)CC3)CC2)cc2sccc21,-1.2,-0.7,-182,4,2.5*,-13,-19,?
CC1CCCCN1Cc1nc2c(c(=O)n(C)c(=O)n2C)n1Cc1c(F)cccc1Cl (configuration not stated),.,0.0073,.,0,-0.6,7,.,.
COc1ccccc1C1C=C(c2ccc(Cl)cc2)Nc2nc(NS(C)(=O)=O)nn21 (configuration not stated),-0.12,1,.,-6,54*,-17,88*,62
O=C(CSc1nc2cc(Cl)ccc2o1)N1CCOCC1,0.39,-0.0053,10,12,-0.22,12,.,.
COc1cccc(OCC(O)CO)c1 (configuration not stated),0.76,0.27,21,-21,-0.5,-20,.,.
COc1ccc(-c2cc(C(F)(F)F)n3ncc(C(=O)NCC4CCCO4)c3n2)cc1OC (configuration not stated),0.93,-0.1,-20,-23,41*,-13,?,21
c1ccc(-c2nc(NCCCN3CCOCC3)c3ccccc3n2)cc1,-1.6,-0.15,37,-4,2.6*,6,-8.4,-11
CCC(Sc1nc(N)cc(=O)[nH]1)C(=O)NC(C(=O)OC)c1ccccc1 (configuration not stated),-0.61,0.87,69,-10,3.2*,-4,-11,-44
Cn1nc(-c2ccc(OCC(=O)Nc3cccnc3)cc2)c2ccccc2c1=O,-0.012,-0.59,.,-4,6.2*,-1,?,-38
CCOc1cc(C)c(S(=O)(=O)Nc2ccc(Cl)cn2)cc1C,0.26,-1.8,.,-9,-0.26,-9,.,.
CN(C)c1ccc(NC(=O)CN2CCN(S(=O)(=O)c3cc(Cl)ccc3Cl)CC2)cc1,-0.69,-0.8,3,8,-0.52,19,.,.
Cn1c2ccccc2c2c(C(=O)NCC3CCCO3)cn(C3CCCC3)c(=O)c21 (configuration not stated),0.87,0.0061,.,-9,8.8*,-6,-9.8,-63
CCCc1nnc(NC(=O)CCC(=O)N2CCN(CCOc3ccc(C)cc3)CC2)s1,-1.6,-1.6,-25,-11,20*,-12,-7.2,-35
CC(=O)Nc1ccc(N2CCN(Cc3ccccc3F)CC2)cc1,-0.72,-0.15,55,-3,-0.0094,-9,.,.
COc1ccccc1N1CCN(C(=O)CCCC2=NS(=O)(=O)c3ccccc3N2)CC1,-0.64,-0.0014,.,14,3.2*,6,-22*,-54
Cc1ccc(/C=c2\sc3nc(-c4cccs4)nn3c2=O)o1,-0.014,0.3,6,5,46*,-12,39,48
CCOC(=O)N1CCN(C(=O)c2ccc3c(=O)n(Cc4ccccc4)c(=S)[nH]c3c2)CC1,0.44,-0.78,.,-4,4.6*,14,?,?
Cc1ccc(NC(=O)COC(=O)CCc2c[nH]c(=O)[nH]2)cc1,-0.68,-0.033,8,-8,7.3*,12,27,-1.3
Cc1nn(-c2ccc(Cl)cc2)c2[nH]c(=O)c(CNCc3ccc4c(c3)OCO4)cc12,-0.48,-0.88,1,-15,1.3,5,.,.
Cc1ccc(NC2=NC(c3ccco3)n3c(nc(C)cc3=O)N2)c(C)c1 (configuration not stated),-0.43,-0.34,.,42,-0.27,7,.,.
COc1ccc(NC(=O)CSc2nc3c(cc2C#N)CN(C)CC3)cc1,-0.94,-0.48,.,-8,-0.37,13,.,.
SMILES,D1 allo mod,M1 antag,mHtt clearance,RORA act,M1 ag,SF1 activator,M1 ag confirm,M4 ag counter
N#CC(C(=O)OC1CCCCC1)c1nc2ccccc2nc1N1CCOCC1 (configuration not stated),1.5,4.8*,-30,-19,72*,-13,-13,-26
Cc1c(NC(=O)c2cc(-c3cccs3)on2)c(=O)n(-c2ccccc2)n1C,-0.99,-0.82,.,22,0.12,-7,.,.
O=c1c(O)c(-c2cccs2)oc2ccccc12,0.71,-1.6*,.,-28,140*,-4,696*,622*
CCOC(=O)C1CCCN(c2nc3ccccc3nc2C(C#N)C(=O)OCCOC)C1 (configuration not stated),2,-0.83,.,-2,6.8*,-5,-7,-28
O=C1CCC(C(=O)NC2(C(=O)NC3CCCCC3)CCCCC2)N1 (configuration not stated),0.42,0.015,11,7,-0.0019,0,.,.
Cc1ccc(C)c(-n2c(CNc3ccc(F)cc3)nnc2SCC(N)=O)c1,0.015,0.12,5,22,0.29,1,.,.
C=CCOn1c(=O)c(-c2ccc(OC)cc2)[n+]([O-])c2ccccc21,.,-0.032,30,-12,0.11,-15,.,.
Cc1ccc2c(c1)NC(=O)CC(c1ccccc1)=N2,.,.,-1,.,.,.,.,.
c1ccc2c(c1)CCN(c1ncnc3c1[nH]c1ccccc13)C2,.,-3.4*,.,-89,5.6*,-86,10,-25
Cn1nc(C(=O)NCc2ccccn2)c2ccccc2c1=O,1.2,0.14,-9,3,0.04,-7,.,.
CCN1CCN(Cc2nc3c(c(=O)n(C)c(=O)n3C)n2Cc2ccc(Cl)cc2Cl)CC1,0.071,0.78,.,12,-0.61,18,.,.
Cc1cc(S(=O)(=O)NCC(=O)O)ccc1F,.,0.24,.,3,5*,12,-12,-17
CCOC(=O)C1=C(N)Oc2cc(C)n(CCc3ccc(OC)c(OC)c3)c(=O)c2C1c1cccnc1 (configuration not stated),-0.073,-0.65,.,-24,8.5*,5,?,-67
CC1(C)NC(=O)N(CC(O)COc2ccccc2C(=O)Nc2ccccc2)C1=O (configuration not stated),.,-2.4,.,-20,5.4*,3,?,-42
O=C1CCCCCN1C(=O)c1cccc(C(=O)N2CCCCCC2=O)c1,-1.6,0.005,-14,22,-0.55,7,.,.
Cc1ccc(C)c(N2CCN(C(=O)CN(C)S(=O)(=O)c3ccc4c(c3)CCC(=O)N4)CC2)c1,.,1.6,0,-2,2.3*,-6,?,-48
N#Cc1cccc(NC(=O)Nc2cccs2)c1,-1.8,-2.6,.,8,11*,2,38,35
CCCCOC(=O)Nc1sc2c(c1C(=O)OC)CCC2,.,0.0043,.,-9,-0.29,-12,.,.
